Source: PubChem (NMMLSC)
Only some compounds are listed: those with a hit (about 2.5% of all), similar ones and a draw of the others.
MEKK2wt PB1 HTS: modulators of MEK5 binding to wildtype MEKK2, primary screen, biochemical, multiplex bead flow cytometry, Alexa488-MEK5 | Alexa488-MEK5 binding to MEKK2 WT; actives lie on both sides | binding response (% of control), % at 10 µM | hit rate 1.1% among 290,000; in the data active = binding response below about 67% or above about 130%
MEKK3 PB1 HTS: modulators of MEKK3-MEK5 PB1 binding, primary screen, biochemical, wildtype MEKK3, multiplex bead flow cytometry, Alexa488-MEK5; bead-based flow cytometry, Alexa488-MEK5 binding to MEKK3; actives lie on both sides; 0 = blocked by unlabeled MEK5, 100 = vehicle; binding response (% of control), % at 10 µM; hit rate 1.4% among 290,000; AID 1529, 2009;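 active = binding response more than 3 SD above or below the average of its plate-row segment, actives on both sides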;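 also: Alexa488 bead fluorescence after subtracting the streptavidin-only scavenger bead signal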
Efflux pump inh: inhibitors of Candida efflux pumps in yeast, primary screen, S. cerevisiae, Nile Red, multiplex; AID 485275, 2010; S. cerevisiae Candida pump triplex; inhibition, % at 10 µM; hit rate 0.44% among 330,000;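 active = plate passing quality check with inhibition over a set limit, or well fluorescence over plate mean plus 4 SD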;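 also: Nile Red retained in pooled yeast measured as flow cytometry median fluorescence; 0% = buffer negative control and 100% = Enniatin B positive control; higher means more Nile Red kept so more efflux inhibition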
ABCB1 block: ABCB1 efflux pump inhibitors, primary screen, cell-based, multiplex, flow cytometry, ABCG2 counter-screen; ATP-dependent translocase ABCB1 (Homo sapiens), P08183; CCRF-Adr cells, JC-1 efflux; inhibition, % at 6.6 µM; hit rate 0.067% among 190,000; AID 1326, 2008; in the data active = inhibition above about 40%;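 also: 0% = vehicle and 100% = reference inhibitor; higher value means more JC-1 retained so stronger ABCB1 efflux block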
Target sequence (P08183 whole entry, looked up): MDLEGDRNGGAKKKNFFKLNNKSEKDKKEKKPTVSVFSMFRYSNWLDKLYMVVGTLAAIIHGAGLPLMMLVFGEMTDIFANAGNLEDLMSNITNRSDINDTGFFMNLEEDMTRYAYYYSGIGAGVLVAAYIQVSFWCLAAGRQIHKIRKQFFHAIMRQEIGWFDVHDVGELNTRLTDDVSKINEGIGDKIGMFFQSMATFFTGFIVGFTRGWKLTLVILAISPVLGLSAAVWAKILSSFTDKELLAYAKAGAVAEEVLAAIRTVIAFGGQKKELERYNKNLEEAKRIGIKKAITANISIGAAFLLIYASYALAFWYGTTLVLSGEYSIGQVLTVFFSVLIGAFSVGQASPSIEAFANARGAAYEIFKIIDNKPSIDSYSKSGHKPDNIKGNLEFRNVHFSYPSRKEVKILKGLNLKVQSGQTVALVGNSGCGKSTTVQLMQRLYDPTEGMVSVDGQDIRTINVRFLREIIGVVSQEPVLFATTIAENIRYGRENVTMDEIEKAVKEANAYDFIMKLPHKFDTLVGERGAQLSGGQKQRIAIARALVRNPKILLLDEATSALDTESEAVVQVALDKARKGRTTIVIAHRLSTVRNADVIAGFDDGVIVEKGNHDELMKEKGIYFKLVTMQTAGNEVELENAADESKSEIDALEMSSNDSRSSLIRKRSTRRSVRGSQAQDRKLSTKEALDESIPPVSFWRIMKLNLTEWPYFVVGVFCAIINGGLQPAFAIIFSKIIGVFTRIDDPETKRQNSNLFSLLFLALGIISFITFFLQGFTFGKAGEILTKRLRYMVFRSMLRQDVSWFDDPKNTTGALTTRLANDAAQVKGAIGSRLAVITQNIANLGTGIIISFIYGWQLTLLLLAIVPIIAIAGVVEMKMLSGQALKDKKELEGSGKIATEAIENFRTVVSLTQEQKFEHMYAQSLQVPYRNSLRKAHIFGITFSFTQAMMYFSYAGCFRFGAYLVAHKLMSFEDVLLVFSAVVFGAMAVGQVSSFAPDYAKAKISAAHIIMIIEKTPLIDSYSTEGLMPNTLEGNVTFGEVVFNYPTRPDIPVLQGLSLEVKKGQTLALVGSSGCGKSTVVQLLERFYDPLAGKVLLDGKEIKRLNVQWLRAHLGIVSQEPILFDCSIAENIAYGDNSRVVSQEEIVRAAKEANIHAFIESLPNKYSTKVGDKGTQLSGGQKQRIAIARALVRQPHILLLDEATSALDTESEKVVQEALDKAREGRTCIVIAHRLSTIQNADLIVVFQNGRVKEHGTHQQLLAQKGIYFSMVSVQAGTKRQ
MEKK2mut PB1 HTS: MEK5 binding signal on mutant MEKK2 PB1, primary screen, biochemical, multiplex bead flow cytometry, Alexa488-MEK5 | percent response, % at 10 µM | Alexa488-MEK5 binding to MEKK2 mutant | AID 1530, 2009 | hit rate 0.35% among 290,000; in the data active = percent response above about 24%, passing the limit was not always enough
ABCG2 block: ABCG2 efflux pump inhibitors, primary screen, multiplex with ABCB1, IgMXP3 cells, flow cytometry. Broad substrate specificity ATP-binding cassette transporter ABCG2 (Homo sapiens), Q9UNQ0. JC-1 efflux. inhibition, % at 6.6 µM. hit rate 0.1% among 190,000;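 active = inhibition above 80%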;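 also: 0% = DMSO and 100% = nicardipine control wells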
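System: two drug-resistant human cell lines, ABCG2 and ABCB1; controls: nicardipine high and DMSO low controls; times: 10 min exposure at 25 °C with rotation, no wash; detection: flow cytometry of retained JC-1 fluorescence; read-out basis: percent efflux inhibition, scaled nicardipine 100% to DMSO 0%; doses: one concentration, 6.6 µM final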
ABCB1 confirm: ABCB1 efflux pump inhibitors, confirmation, cell-based, single point, ABCG2 counter-screen. inhibition, % at 6.6 µM. hit rate 7% among 270. shares compounds with ABCG2 block. CCRF-Adr cells, JC-1 efflux, flow cytometry;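 active = inhibition of pump activity above 50%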;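 also: 0% = DMSO and 100% = nicardipine full pump inhibition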
ABCG2 single pt: ABCG2 efflux pump inhibitors, confirmation, single point, IgMXP3 cells, ABCB1 counter-screen paired; hit rate 6% among 270; inhibition, % at 6.6 µM; shares compounds with ABCG2 block; JC-1 efflux, flow cytometry;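 active = inhibition above 50%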;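 also: 0% = DMSO wells and 100% = nicardipine pump inhibitor wells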
IgMXP3 autofluor: compound autofluorescence in ABCG2-expressing IgMXP3 cells, confirmation, artefact control for ABC transporter inhibitor project, cell-based, 488/530 nm, flow cytometry. shares compounds with ABCG2 block. compound autofluorescence 488/530 nm; stronger effect = higher value. fluorescence at 6.6 µM. hit rate 30% among 270;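 active = fluorescence in ABCG2-expressing cells above the plate's control-well mean plus 3 SD, cut at about 15 in these data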;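 also: median cell fluorescence with compound minus that of DMSO-treated control cells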
CCRF-Adr fluor: compound autofluorescence in ABCB1-expressing CCRF-Adr cells, confirmation, artefact control for ABC transporter inhibitor project, cell-based, 488/530 nm, flow cytometry; shares compounds with ABCG2 block; hit rate 30% among 270; AID 1483, 2009; compound autofluorescence 488/530 nm; stronger effect = higher value; fluorescence at 6.6 µM;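 active = fluorescence beyond the plate control mean plus 3 SD, with a fluorescence-to-maximum score over 2, cut at about 25 in these data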
MEKK2wt confirm: modulators of MEK5 binding to wildtype MEKK2, confirmation, biochemical, single concentration, multiplex bead flow cytometry; shares compounds with MEKK3 PB1 HTS; Alexa488-MEK5 binding to MEKK2 WT; actives lie on both sides; binding response (% of control), % at 10 µM; hit rate 2.4% among 5,900; AID 1892, 2009; in the data active = binding response below about 16% or above about 210%; inactive = in between
MEKK2mut confirm: mutant MEKK2 PB1-MEK5 binding signal retest – biochemical, single concentration, multiplex bead flow cytometry, confirmation; shares compounds with MEKK3 PB1 HTS; hit rate 2% among 5,900; AID 1893, 2009; Alexa488-MEK5 binding to MEKK2 mutant; percent response, % at 10 µM; in the data active = percent response mostly above about 71%, no sharp cut-off; inactive = mostly below about 38%;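 also: higher means compound restores mutant binding toward wildtype level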
MEKK3-MEK5 inh: MEKK3 wild-type PB1 binding to MEK5, inhibitors, confirmation, biochemical, bead multiplex flow cytometry, single concentration, wildtype; shares compounds with MEKK3 PB1 HTS; Alexa488-MEK5 binding to MEKK3; stronger effect = lower value; binding response (% of control), % at 10 µM; hit rate 1.8% among 5,900; AID 1894, 2009;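 active = binding response below 72% of control, or above a set upper limit, though filed actives all read lower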;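 also: 100% = DMSO only wells and 0% = binding blocked by excess unlabeled MEK5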
Yeast cmpd fluor: counter-screen for efflux pump inhibitors: compound fluorescence | shares compounds with Efflux pump inh | S. cerevisiae AD/pABC3, flow cytometry | fluorescence ratio to DMSO, % at 10 µM | hit rate 4% among 1,700;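 active = fluorescence ratio to DMSO above its plate's cutoff, the plate mean ratio plus 5 SD, cut at about 210% in these data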;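 also: unstained yeast with no Nile Red so the signal is compound autofluorescence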
Mdr1 pump inh: inhibitors of Candida albicans Mdr1 efflux, confirmation, flow cytometry, singleplex, Cherry Pick1 set; shares compounds with Efflux pump inh; S. cerevisiae AD/CaMDR1, Nile Red efflux; inhibition, % at 10 µM; hit rate 1% among 1,700; AID 588518, 2011; in the data active = inhibition above about 26%;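 also: 0% = DMSO vehicle and 100% = reference inhibitor; higher means more Nile Red retained so more efflux inhibition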
CaCdr2 efflux inh: inhibitors of Candida albicans Cdr2 efflux pump, confirmation, S. cerevisiae AD/CaCDR2, flow cytometry, cherry pick 1, singleplex. shares compounds with Efflux pump inh. Nile Red retention. Nile Red retention ratio vs DMSO, % at 10 µM. hit rate 4% among 1,700. AID 588520, 2011; in the data active = Nile Red retention ratio vs DMSO above about 190%;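 also: higher ratio means more blocking of Cdr2 efflux of the dye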
CaCdr1 efflux inh: inhibitors of Candida albicans Cdr1 efflux pump, confirmation, S. cerevisiae AD/CaCDR1, flow cytometry, cherry pick 1, singleplex. hit rate 1% among 1,700. Nile Red efflux. shares compounds with Efflux pump inh. inhibition, % at 10 µM;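 active = inhibition above the screen-wide mean plus twice its standard deviation, cut at about 32% in these data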
An asterisk follows results filed as active.

Results for CCNc1nc(CN2CCOCC2)nc2sc3c(c12)CCC3 ?
MEKK2wt PB1 HTS: 102; MEKK3 PB1 HTS: 102; Efflux pump inh: 0; ABCB1 block: 0; MEKK2mut PB1 HTS: 5; ABCG2 block: 11

What do the screens show for `N#CC(C#N)=C1C=C2C=C(N3CCCCCC3)CCC2CC1` (stereo not drawn)?
MEKK2wt PB1 HTS: 87; MEKK3 PB1 HTS: 99; ABCB1 block: 116*; MEKK2mut PB1 HTS: -12; ABCG2 block: 55; ABCB1 confirm: 138*; ABCG2 single pt: 46; IgMXP3 autofluor: 46*; CCRF-Adr fluor: 131*; Yeast cmpd fluor: 258*; Mdr1 pump inh: 2; CaCdr2 efflux inh: 271*; CaCdr1 efflux inh: 1

What do the screens show for `CCN1CCN(C2=CC3=CC(=C(C#N)C#N)CCC3CC2)CC1` (stereo not drawn)?
MEKK2wt PB1 HTS: 79; MEKK3 PB1 HTS: 85; ABCB1 block: 70*; MEKK2mut PB1 HTS: -44; ABCG2 block: 55; ABCB1 confirm: 23; ABCG2 single pt: 46; IgMXP3 autofluor: 35*; CCRF-Adr fluor: 93*; Yeast cmpd fluor: 140; Mdr1 pump inh: 1; CaCdr2 efflux inh: 203*; CaCdr1 efflux inh: 0

What do the screens show for `N#CC(C#N)=C1C=C2C=C(N3CCOCC3)CCC2CC1` (stereo not drawn)?
MEKK2wt PB1 HTS: 86; MEKK3 PB1 HTS: 90; ABCB1 block: 169*; MEKK2mut PB1 HTS: -12; ABCG2 block: 53; ABCB1 confirm: 11; ABCG2 single pt: 50*; IgMXP3 autofluor: 7.7; CCRF-Adr fluor: 25; Yeast cmpd fluor: 184; Mdr1 pump inh: 2; CaCdr2 efflux inh: 206*; CaCdr1 efflux inh: 1

How did CCN(CC)c1ccc(/C=C(\C#N)C(=O)c2ccc(Br)cc2)cc1 do in these assays?
MEKK2wt PB1 HTS: 148*; MEKK3 PB1 HTS: 123; Efflux pump inh: 0; ABCB1 block: 181*; MEKK2mut PB1 HTS: 153*; ABCG2 block: active; ABCB1 confirm: -11; ABCG2 single pt: -222; IgMXP3 autofluor: 743*; CCRF-Adr fluor: 814*; MEKK2wt confirm: 49; MEKK2mut confirm: -48; MEKK3-MEK5 inh: 85

Results for COc1ccccc1NC(=O)/C(=C/c1cccc([N+](=O)[O-])c1)c1ccccc1 ?
MEKK2wt PB1 HTS: 107; MEKK3 PB1 HTS: 102; Efflux pump inh: 0; ABCB1 block: 3; MEKK2mut PB1 HTS: 1; ABCG2 block: 57; ABCB1 confirm: -1; ABCG2 single pt: 24; IgMXP3 autofluor: 4.8; CCRF-Adr fluor: 13

Results for S=C(CN1CCCC1=S)NCCc1ccccc1 ?
MEKK2wt PB1 HTS: 94; MEKK3 PB1 HTS: 97; Efflux pump inh: 0; MEKK2mut PB1 HTS: -7

How did CN1CCN(C2=CC3=CC(=C(C#N)C#N)CCC3CC2)CC1 (stereo not drawn) do in these assays?
MEKK2wt PB1 HTS: 99; MEKK3 PB1 HTS: 100; ABCB1 block: active; MEKK2mut PB1 HTS: -3; ABCG2 block: 85*; ABCB1 confirm: 68*; ABCG2 single pt: 53*; IgMXP3 autofluor: 29*; CCRF-Adr fluor: 47*; Yeast cmpd fluor: 161; Mdr1 pump inh: 0; CaCdr2 efflux inh: 243*; CaCdr1 efflux inh: 0

What do the screens show for `CC(=O)NC(=S)Nc1sc2c(c1C(N)=O)CCC(C)C2` (stereo not drawn)?
MEKK2wt PB1 HTS: 107; MEKK3 PB1 HTS: 104; Efflux pump inh: 0; ABCB1 block: 0; MEKK2mut PB1 HTS: -6; ABCG2 block: 0

How did COc1ccc(/C(N)=N/OC(=O)Cc2cccs2)cc1 do in these assays?
MEKK2wt PB1 HTS: 99; MEKK3 PB1 HTS: 103; Efflux pump inh: 0; ABCB1 block: 0; MEKK2mut PB1 HTS: -2; ABCG2 block: 6
